IC50 data for seven compounds are collected here from BindingDB's records for doi:10.1016/j.bmcl.2012.04.051 (Ajinomoto Pharmaceuticals, 2012).

For the experiment, the target named is Voltage-dependent N-type calcium channel subunit alpha-1B (Homo sapiens, UniProt Q00975). Description: Inhibition of N-type voltage-dependent calcium channel CaV2.2 in human IMR32 cells assessed as inhibition of KCl-induced increase in intracellular calcium concentration preincubated for 4 to 5 mins before KCl challenge. The method in brief: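 IMR-32 cells on poly-L-lysine/collagen dishes, differentiated with 1 mM dibutyl-cAMP and 2.5 µM bromodeoxyuridine for 10–14 days. Loaded with 2.5 µM fura-2/AM, 37 °C, 30 min. HEPES recording medium with 1 µM nifedipine throughout. Calcium rise evoked by 60 mM KCl for 6 s, repeated every 5 min. Compound at 0.1, 1 or 10 µM; IC50 from ≥2 independent experiments.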
Chain of Voltage-dependent N-type calcium channel subunit alpha-1B (Q00975 whole entry): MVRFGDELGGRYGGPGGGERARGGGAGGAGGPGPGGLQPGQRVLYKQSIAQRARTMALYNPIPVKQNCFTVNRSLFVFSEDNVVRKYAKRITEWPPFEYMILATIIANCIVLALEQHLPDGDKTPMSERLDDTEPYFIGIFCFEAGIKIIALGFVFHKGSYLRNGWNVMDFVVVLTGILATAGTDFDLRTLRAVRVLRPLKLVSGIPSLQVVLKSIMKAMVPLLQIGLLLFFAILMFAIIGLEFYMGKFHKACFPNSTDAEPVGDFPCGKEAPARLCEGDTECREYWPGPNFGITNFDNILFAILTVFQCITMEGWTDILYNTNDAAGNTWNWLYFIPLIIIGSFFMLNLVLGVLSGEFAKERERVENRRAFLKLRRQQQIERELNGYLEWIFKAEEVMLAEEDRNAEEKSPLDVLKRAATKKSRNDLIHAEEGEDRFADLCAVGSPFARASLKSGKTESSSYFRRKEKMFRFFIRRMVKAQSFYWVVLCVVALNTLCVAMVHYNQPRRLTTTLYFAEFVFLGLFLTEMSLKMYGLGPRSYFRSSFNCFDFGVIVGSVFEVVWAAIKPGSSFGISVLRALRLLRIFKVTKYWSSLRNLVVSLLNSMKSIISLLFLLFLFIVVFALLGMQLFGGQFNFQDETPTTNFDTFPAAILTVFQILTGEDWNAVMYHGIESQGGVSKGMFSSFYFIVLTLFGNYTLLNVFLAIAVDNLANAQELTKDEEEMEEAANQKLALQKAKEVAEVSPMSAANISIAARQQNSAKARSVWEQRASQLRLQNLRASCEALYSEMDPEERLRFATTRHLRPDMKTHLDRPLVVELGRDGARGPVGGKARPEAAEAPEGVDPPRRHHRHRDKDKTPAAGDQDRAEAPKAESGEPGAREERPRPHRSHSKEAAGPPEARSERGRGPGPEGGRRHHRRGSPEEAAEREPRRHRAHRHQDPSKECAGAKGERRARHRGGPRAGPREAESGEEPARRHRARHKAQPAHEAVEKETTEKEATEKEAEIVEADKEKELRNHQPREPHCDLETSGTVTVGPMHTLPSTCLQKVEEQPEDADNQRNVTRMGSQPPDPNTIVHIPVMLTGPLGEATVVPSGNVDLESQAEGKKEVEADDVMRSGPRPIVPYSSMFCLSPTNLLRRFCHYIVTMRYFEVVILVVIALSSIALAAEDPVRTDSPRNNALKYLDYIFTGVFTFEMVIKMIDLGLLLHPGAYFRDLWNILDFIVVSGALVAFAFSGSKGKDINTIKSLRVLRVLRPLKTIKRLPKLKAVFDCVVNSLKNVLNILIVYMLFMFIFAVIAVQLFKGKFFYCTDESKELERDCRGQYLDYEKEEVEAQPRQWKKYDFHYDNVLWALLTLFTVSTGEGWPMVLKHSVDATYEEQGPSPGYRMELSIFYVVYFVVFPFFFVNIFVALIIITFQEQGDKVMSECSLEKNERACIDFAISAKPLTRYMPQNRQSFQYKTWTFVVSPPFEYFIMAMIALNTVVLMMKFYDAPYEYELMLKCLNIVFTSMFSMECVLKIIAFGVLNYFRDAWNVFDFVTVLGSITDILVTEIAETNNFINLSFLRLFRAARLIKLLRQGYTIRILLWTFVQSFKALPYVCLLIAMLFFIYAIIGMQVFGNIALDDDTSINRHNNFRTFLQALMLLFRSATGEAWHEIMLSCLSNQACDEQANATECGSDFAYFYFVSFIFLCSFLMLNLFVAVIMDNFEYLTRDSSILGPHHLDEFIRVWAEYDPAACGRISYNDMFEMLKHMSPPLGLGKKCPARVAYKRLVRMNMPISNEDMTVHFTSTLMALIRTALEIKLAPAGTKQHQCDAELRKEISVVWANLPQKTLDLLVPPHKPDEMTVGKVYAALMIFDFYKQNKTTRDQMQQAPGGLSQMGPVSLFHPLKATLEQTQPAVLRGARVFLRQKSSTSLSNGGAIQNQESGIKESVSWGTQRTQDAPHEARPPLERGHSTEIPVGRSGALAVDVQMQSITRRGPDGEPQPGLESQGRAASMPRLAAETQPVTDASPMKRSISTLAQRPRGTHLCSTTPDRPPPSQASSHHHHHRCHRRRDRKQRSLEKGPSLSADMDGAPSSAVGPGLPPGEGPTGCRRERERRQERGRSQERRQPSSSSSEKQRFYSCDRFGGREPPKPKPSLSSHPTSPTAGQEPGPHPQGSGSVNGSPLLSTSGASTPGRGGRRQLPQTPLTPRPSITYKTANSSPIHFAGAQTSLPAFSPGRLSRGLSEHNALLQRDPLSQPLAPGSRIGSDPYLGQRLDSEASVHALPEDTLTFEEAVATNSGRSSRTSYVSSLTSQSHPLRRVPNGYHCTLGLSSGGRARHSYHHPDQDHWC
(In general: Calcium flux is commonly read through the fluorescence of an indicator in the cells.)
What is called IC50 is the midpoint of a concentration-inhibition curve. For the compound `COc1c(Cl)cc(C2C(C(=O)OC/C=C/c3ccccc3)=CN=CC2C(=O)O)cc1Cl` (configuration not stated), the IC50 is 580 nM.
For `COC(OC)C1=C(C(=O)OC/C=C/c2ccccc2)C(c2cccc(C(F)(F)F)c2)C(C(=O)O)C=N1` (configuration not stated) the value was 1100 nM.
On to `O=C(OC/C=C/c1ccccc1)C1=CN=CC(C(=O)O)C1c1ccc(Cl)cc1` (configuration not stated), for which the IC50 stood at 1200 nM.
As to `O=C(OC/C=C/c1ccccc1)C1=CN=CC(C(=O)O)C1c1cccc(C(F)(F)F)c1` (configuration not stated), the half-inhibitory concentration (IC50) worked out at 1200 nM.
For `COC(OC)C1=C(C(=O)OC/C=C/c2ccccc2)C(c2cccc(Cl)c2)C(C(=O)O)C=N1` (configuration not stated) the value was 1100 nM.
In the case of `COC(OC)C1=C(C(=O)OC/C=C/c2ccccc2)C(c2ccc(Cl)cc2)C(C(=O)O)C=N1` (configuration not stated), the IC50 is 1100 nM.
For `COc1c(Cl)cc(C2C(C(=O)OC/C=C/c3ccccc3)=C(C(OC)OC)N=CC2C(=O)O)cc1Cl` (configuration not stated) the value was 1200 nM.
